Broadly, the IC50 is the midpoint of a concentration-inhibition curve. A higher IC50 goes with weaker potency in that assay.

The values that follow come from article PMC3662472 (Basic research in cardiology, 2012).

Entries after “also recorded” stand apart in the source; their conditions may differ. Where two headings read alike, the source gives them in different places. Ends that are not written are not given here.

For test [1], the system named is Cx43 hemichannels (cultured pig ventricular cardiomyocytes). Type of test: cell-based. The note with it: Vm +70 mV, siCx43 n = 9, siCx43scr n = 6, MOCK n = 3, ***P < 0.001 siCx43 versus MOCK and siCx43scr.
Test [2] has as its system porcine Cx43 gene gja1 / Cx43 expression. Briefly: Cx43 expression. Type of test: cell-based. To be noted: cultured pig ventricular cardiomyocytes.
For test [3], the target named is Cx43 hemichannels (HeLa-Cx43 cells) (Mus musculus, UniProt P23242). Type of test: cell-based. To be noted: for Qm (% normalized to average before peptide addition), time course: repeated Vm steps to +70 mV, n = 3; for Qm versus control / HC-mediated unitary events: concentration not given; for Qm versus control: Vm +70 mV (30 s); for Qm at steady state (reduction to, % of value before peptide): n = 5. In short, it runs like this: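 HeLa cells stably express mouse Cx43 from a CMV vector and are kept in DMEM with 20 % FBS, 2 mM glutamine and 1 μg/mL puromycin. In whole-cell clamp (1–3 MΩ pipettes, pH 7.2, 50 nM Ca2+, 1 kHz filter), peptide is pre-incubated 30 min or added during recording. Qm is integrated unitary current over each step, normalized to pre-peptide or […] control. Mean ± SEM, ANOVA/Bonferroni or t test.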

The next test has as its system Panx1 HCs. To be noted: 20 μM; ref [6]; cited from earlier work.
Test [4] concerns Cx43 hemichannels (pig ventricular cardiomyocytes). Briefly: Unitary hemichannel currents in isolated pig left ventricular cardiomyocytes. Type of test: cell-based. To be noted: Vm −70 to +80 mV.
Setting [5] is: scrambled peptide, Vm +70 mV, HeLa-Cx43.

Sequence of Cx43 hemichannels (HeLa-Cx43 cells) (P23242 whole entry): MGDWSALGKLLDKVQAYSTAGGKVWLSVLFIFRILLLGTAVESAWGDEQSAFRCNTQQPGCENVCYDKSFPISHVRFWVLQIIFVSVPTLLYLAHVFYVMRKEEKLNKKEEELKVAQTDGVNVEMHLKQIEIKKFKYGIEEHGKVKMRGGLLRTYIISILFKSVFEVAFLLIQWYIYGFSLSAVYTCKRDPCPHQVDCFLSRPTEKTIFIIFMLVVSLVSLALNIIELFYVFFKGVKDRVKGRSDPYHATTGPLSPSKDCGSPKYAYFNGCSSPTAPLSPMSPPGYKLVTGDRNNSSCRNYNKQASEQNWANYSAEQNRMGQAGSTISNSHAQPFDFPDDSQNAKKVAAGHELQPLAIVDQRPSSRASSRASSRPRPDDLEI

Turning to 5′-GAAAGAGGAGGAACUCAAA-dTdT-3′ [siCx43], the “Cx43 HC unitary current activity (Qm)” value in test [1] (listed as siRNA directed against Cx43) is given as “significantly inhibited”. The “Cx43 expression, % of control (MOCK)” value in test [2] (*P < 0.05 versus siCx43scr and MOCK) was found to be 50%. The Cx43 expression knockdown in test [2] (siRNA 24 h) is given as ~ 50%.

With TFEPIRISITK [SGap27], the “effect on Qm versus concentration” value in test [3] (concentration dependence, Vm +70 mV, HeLa-Cx43) is listed as “did not affect Qm unless it was applied at 1 mM concentration”. In test [3], the “Qm (% normalized to average before peptide addition), time course” value is “around 100%”. In test [3] (scrambled peptide, HeLa-Cx43), the Qm versus control entry is given as “not different from control”. Besides, the HC-mediated unitary events result in test [3] (setting [5]) is on record as “did not reveal any inhibition”.

VCYDKSFPISHVR [Gap26, VCYDKSFPISHVR] showed an IC50 in test [3] of around 81 µM. The “Qm at steady state (reduction to, % of value before peptide)” value in test [3] (250 μM, Vm steps −30 to +70 mV, *P < 0.05 versus SGap26) is reported as ~ 35%.

Regarding PSFDSRHCIVKYV [SGap26], in test [3] (1 mM, Vm +70 mV, HeLa-Cx43), the “inhibition of Qm at 1 mM” value is given as “strong inhibition”. For the same compound, the “inhibitory effect on Qm over concentration range” value in test [3] (concentration range at which Gap26 displayed inhibition) is given as “did not exhibit inhibitory effects”. In addition, in test [3], the “Qm (% normalized to average before peptide addition), time course” value is on record as “around 100%”. The Qm versus control entry in test [3] (scrambled peptide, HeLa-Cx43) is “not different from control”. The HC-mediated unitary events result in test [3] (setting [5]) is on record as “did not reveal any inhibition”. Besides, in test [3] (time course, Vm steps to +70 mV, scrambled peptide), the “Qm decay over time” value is reported as “did not cause any Qm decay”.

In the case of `CC1(C)[C@@H](OC(=O)CCC(=O)O)CC[C@]2(C)[C@H]3C(=O)C=C4[C@@H]5C[C@@](C)(C(=O)O)CC[C@]5(C)CC[C@@]4(C)[C@]3(C)CC[C@@H]12` [carbenoxolone], the “block of Panx1 HCs” value in the test on Panx1 HCs is reported as “known to block Panx1 HCs”. For the same compound, the unitary current activity entry in test [3] (100 μM, Vm = +70 mV, HeLa-Cx43) was “rapidly disappeared”. The “unitary current events in cardiomyocytes” value in test [4] (20 μM) is “not influenced; also recorded: not affected”; in test [4] (20 μM, listed as Carbenoxolone) it was “no effect”; in test [4] (100 μM) it was “acted inhibitory; also recorded: clearly inhibited the currents”.

For the compound 5′-AGAGAUACGAACAAGAGAG-3′ [siCx43^scr], in test [1], the “Cx43 HC unitary current activity (Qm)” value was “no effect”. The “effect on Cx43 expression” value in test [2] (scrambled siRNA) is given as “no effect”.

In the case of SRPTEKTIFII [Gap27, SRPTEKTIFII], in test [3], the IC50 is around 161 µM. For the same compound, in test [3] (300 μM, Vm steps to +70 mV, **P < 0.01 versus SGap27), the “Qm at steady state (reduction to, % of value before peptide)” value is listed as ~ 15%.
